Compound activity (PubChem BioAssay)
Dynein cargo inh = dynein cargo transport inhibition; 3617.4 mouse cells, GR-EGFP nuclear translocation imaging; test concentration mostly 20 µM; stimulated with dexamethasone, 1 µM; hits give low values; z-score, hits read low; 0.47% of 220,000 active; AID 1381;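 active = plate z-score of nuclear minus cytoplasmic receptor signal below a set negative limit, without overly bright fluorescence or cell loss, cut at about -3.5 in these data, passing the limit was not always enough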;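 note: z-score of nuclear minus cytoplasmic ring GR-EGFP intensity difference per well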
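Also added: dexamethasone, 1.0 µM final. Medium: tet-free, stripped-serum medium. Detection: fixed, Hoechst-stained cells imaged at 10x for EGFP. Read-out: nuclear-to-cytoplasmic GR-EGFP distribution per well. Times: induction 48 h, compound 1 h, agonist 30 min.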
ABCB6 inh MLPCN = blocks the human ABCB6 transporter | K562-ABCB6 porphyrin accumulation, flow cytometry, 1 h; hits give low values | fluorescence ratio to DMSO, % at 10 µM | 0.19% of 360,000 active | AID 602162;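 active = fluorescence ratio to DMSO below 75%, the collection mean minus 3 SD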;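 note: signal is porphyrin accumulated inside mitochondria; 100% equals median channel fluorescence of DMSO control wells; lower ratio means ABCB6 inhibition with less porphyrin fluorescence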
Target sequence (Q9NP58 whole entry, looked up): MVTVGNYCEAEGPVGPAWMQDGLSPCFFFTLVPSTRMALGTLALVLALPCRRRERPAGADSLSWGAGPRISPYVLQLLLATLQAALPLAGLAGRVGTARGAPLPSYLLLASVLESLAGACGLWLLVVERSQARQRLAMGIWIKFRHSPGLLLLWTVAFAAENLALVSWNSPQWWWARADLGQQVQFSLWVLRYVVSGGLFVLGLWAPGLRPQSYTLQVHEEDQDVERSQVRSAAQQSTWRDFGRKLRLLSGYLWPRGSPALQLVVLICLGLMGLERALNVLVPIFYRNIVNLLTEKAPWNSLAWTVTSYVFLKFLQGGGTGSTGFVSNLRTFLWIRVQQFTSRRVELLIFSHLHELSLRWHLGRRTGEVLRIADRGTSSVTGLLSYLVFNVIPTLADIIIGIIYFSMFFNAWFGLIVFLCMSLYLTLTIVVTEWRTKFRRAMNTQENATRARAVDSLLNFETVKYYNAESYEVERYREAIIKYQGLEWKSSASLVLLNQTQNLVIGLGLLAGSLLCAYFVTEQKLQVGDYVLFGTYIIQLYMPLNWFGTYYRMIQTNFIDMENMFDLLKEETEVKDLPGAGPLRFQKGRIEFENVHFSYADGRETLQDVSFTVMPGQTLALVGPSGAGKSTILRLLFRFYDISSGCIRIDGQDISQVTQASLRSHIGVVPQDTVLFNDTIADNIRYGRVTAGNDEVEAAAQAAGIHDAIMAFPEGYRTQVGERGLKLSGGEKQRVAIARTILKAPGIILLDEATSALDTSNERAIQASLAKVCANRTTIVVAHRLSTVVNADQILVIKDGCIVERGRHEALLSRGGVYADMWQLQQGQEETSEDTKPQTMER
V-ATPase pHluor = alters yeast V-ATPase proton transport | S. cerevisiae, pHLuorin cytosolic pH fluorescence | response, % at 10 µM | 0.37% of 350,000 active | AID 504577; in the data active = response mostly above about 7.3%, no sharp cut-off; inactive = mostly below about 5.4%; note: actives read high
KCC2 mod = modulates chloride dependent transport by human KCC2; KCC2 cells, thallium flux FluoZin-2 fluorescence; B-score of Tl+ flux slope (higher = more flux/activation; lower = inhibition) at 10 µM; 2.2% of 190,000 active; AID 1456;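 active = thallium flux slope and its plate-corrected score both differing from the plate sample mean at a set confidence after two filtering rounds, in either direction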;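 note: slope of fluorescence scaled to starting intensity during 10 to 20 s after thallium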
pCIP destab = lowers stability of the mouse p/CIP coactivator protein; 0.01% of 290,000 active; AID 1984; decrease of EGFP signal, % at 10 µM; F442A p/CIP-EGFP cells, EGFP fluorescence, 16 h; Q05BA5;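 active = EGFP signal decrease of at least 30% at 10 µM or well 3 SD below plate mean, unless failing retest; inactive = the rest, including hits failing retest or dose response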
* marks the source's active call; other numbers are inactive results; · = not tested or not shown. The full list was thinned out, with hits kept by preference.

SMILES	Dynein cargo inh	ABCB6 inh MLPCN	V-ATPase pHluor	KCC2 mod	pCIP destab
COc1cccc(NC(=S)NC(Cc2ccccc2)c2ccccc2)c1 (stereo not drawn)	·	98	1	·	·
Cc1cccc(NC(=S)c2nc3ccccc3s2)c1	-0.6	105	-2	3.3*	-4
Cc1nc2nc(N)nc(OCc3ccccc3)c2nc1C	·	97	1	·	·
COc1ccc(C(=O)NC(=S)NC(C)(C)C)cc1Br	-1	95	-3	4.1*	-7
CCOC(=O)CSc1cccc2cccnc12	-0.69	106	2	15*	-9
O=S(=O)(NCc1ccccc1)c1ccc(S(=O)(=O)N(Cc2cccs2)CC2CCCO2)cc1 (stereo not drawn)	1.9	95	6	·	-20
Cn1c(-c2ccc(C(C)(C)C)cc2)n[nH]c1=S	-0.81	95	5	3.9*	-9
CCOC(=O)c1sc(NC(=S)NC(=O)c2ccco2)nc1C	3	90	-5	47*	8
CC(C)(C)C(=O)/C(=C\c1ccc([N+](=O)[O-])cc1)n1cncn1	-5.1*	·	·	0.41	8
O=C(O)C(Cc1ccccc1)N1C(=O)/C(=C/c2cccc3ccccc23)SC1=S (stereo not drawn)	0.45	·	·	-7.2*	-1
Cc1cc([N+](=O)[O-])ccc1NC(=S)NC(=O)Cc1ccccc1	-0.21	97	-4	8.5*	-13
Cc1ccccc1NC(=O)c1cc2ccccc2o1	·	100	14*	·	-9
O=C(CCSc1nc(-c2ccco2)cc(C(F)(F)F)n1)NCCc1ccccc1	0.3	97	0	-3.1*	1
Cc1c(C(=O)O)cccc1-n1c(C)cc(/C=N/Nc2ccc([N+](=O)[O-])cn2)c1C	-0.76	102	16*	-1	2
CC1CCc2nc3ccccc3c(C(=O)OCC(=O)N3CCc4ccccc43)c2C1 (stereo not drawn)	-0.81	100	16*	-0.069	-10
COc1ccc(CNC(=O)C(c2ccncc2)N(C(=O)Cc2cccs2)c2ccccc2)cc1 (stereo not drawn)	-0.2	95	-5	-0.62	-4
Cc1ccc(CNC(=O)Cc2csc(Nc3nc(=S)[nH]c4ccccc34)n2)cc1	-0.47	·	·	9.7*	-5
CCc1ccc(/C=C2/SC(=S)N(CC(=O)Nc3nc4ccccc4s3)C2=O)cc1	2.5	110	3	4.9*	-8
C#CCn1cc(CNC[C@H]2O[C@@H](n3cnc4c(=O)[nH]c(N)nc43)[C@H](O)[C@@H]2O)c2ccccc21	·	98	·	·	·
NC(=S)N=Nc1c(O)n(CC(=O)Nc2ccccc2)c2ccccc12	·	102	2	·	-3
CCCn1c(O)c(N=NC(=O)c2ccco2)c2ccccc21	-0.49	104	3	18*	-15
COc1ccccc1CNc1nc(NCCN2CCNC2=O)c2sccc2n1	·	100	·	·	·
O=C(/C=C/c1ccccc1)NC(=S)NNC(=O)c1ccco1	-0.2	107	0	6.4*	-13
COc1cc(C(=O)NC(=S)Nc2ccc3c(c2)OCO3)cc(OC)c1OC	0.017	97	1	1	-12
CC(C)(CO)NC(=O)C(Cc1ccccc1)N1C(=O)c2ccccc2C1=O (stereo not drawn)	·	94	4	·	-11
SMILES	Dynein cargo inh	ABCB6 inh MLPCN	V-ATPase pHluor	KCC2 mod	pCIP destab
O=C(Nc1ccc(C(=O)O)cc1)/C(=C\c1ccc2c(c1)OCO2)NC(=O)c1ccc(Br)o1	-0.91	98	1	·	-10
Cc1ccc(CNC(=O)CS(=O)(=O)Cc2nc(-c3ccccc3F)oc2C)cc1	·	95	0	·	-2
Cc1ccccc1Nc1nnc(SCC(=O)N(C)C2CCS(=O)(=O)C2)s1 (stereo not drawn)	1.3	101	16*	-0.53	1
Cc1cccc(C(O)c2ncc(-c3ccc(Cl)cc3)[nH]2)c1C (stereo not drawn)	·	98	·	·	·
CC(C)[C@H](NC(=O)c1ccccc1F)C(=O)OCC(=O)NC1CC1	·	102	20*	·	·
CCCCn1c(N)c(C(=S)NC(=O)CC(C)(C)C)c(=O)n(C)c1=O	0.31	100	3	28*	-5
CCC(=O)N1CCc2cc(Br)cc(S(=O)(=O)NCC3CCCO3)c21 (stereo not drawn)	-0.53	99	14*	-1.1	-1
COc1cc2c(c(OC)c1O)C(=O)CO2	0.35	94	0	0.079	0
CN1CCN(S(=O)(=O)c2ccc(C#N)cc2)C(c2ccccc2)C1 (stereo not drawn)	·	101	0	·	·
CCCCn1nc(C(=O)Nc2cc(C(F)(F)F)ccc2N2CCOCC2)ccc1=O	·	103	-1	·	·
CCc1ccc(NC(=S)NNC(=O)c2ccccc2OC(F)F)cc1	0.27	·	·	18*	-4
Cc1ccc2nc(/C(C#N)=C\c3ccc([N+](=O)[O-])o3)[nH]c2c1	14	893	86*	-0.62	-287
O=C(Cn1c(CO)nc2ccccc21)NCCc1ccc(F)cc1	1.2	91	-3	0.74	-11
CCCn1c(SCC(=O)N2CCCC2=O)nc2ccccc2c1=O	·	95	-4	·	·
Cc1ccc2oc(-c3cccc(NC(=S)NC(=O)c4cccs4)c3)nc2c1	-0.77	94	-1	7.7*	-10
COc1ccc2nc(C)c3cc(C)oc3c2c1	0.87	97	-3	·	-5
COc1cccc(NC(=S)NCc2ccc(F)cc2)c1	·	99	1	·	4
Cc1ccccc1C(=O)NC(=S)N(CCO)Cc1ccccc1	·	96	-1	·	2
COc1ccccc1-c1c(C)nn2c(N)c(-c3ccccc3)cnc12	·	97	2	·	2
CCc1cc2c(SCC(=O)c3ccccc3)ncnc2s1	-0.53	108	4	0.62	-15
O=C(COc1ccc(Cl)cc1Cl)NNC(=S)Nc1ccc(F)cc1	0.25	104	1	4.1*	-3
Cn1ccc2c(N3CCCCC3)cc3c(c21)C1CCC3O1 (stereo not drawn)	·	103	·	·	·
O=C(NC1(C(=O)NC2CCCC2)CCCCC1)c1ccc2c(c1)OCO2	0.63	69*	-3	0.44	-10
Nc1nc(SCC(=O)Nc2ncc(C(F)(F)F)cc2Cl)n[nH]1	-0.46	104	-4	1.1	-27
O=C(Nc1nnc(-c2ccc(Cl)cc2)o1)c1ccc(N2C(=O)CCC2=O)cc1	0.77	81	-1	12*	2
SMILES	Dynein cargo inh	ABCB6 inh MLPCN	V-ATPase pHluor	KCC2 mod	pCIP destab
COc1cccc(CC(=O)Nc2ccc3c(c2)OC2(CCCC2)O3)c1	·	93	-1	·	·
O=C(C1=C[C@@H](c2coc3ccccc3c2=O)C[C@@H](OCc2ccc(CO)cc2)O1)N1CCN(Cc2ccccc2)CC1	-0.31	95	-2	-3.3*	-2
O=C(NC(=S)Nc1nc2c(s1)CCCC2)c1ccc(C(=O)c2ccccc2)cc1	-0.74	97	6	23*	-3
CCN(CC)CCCN(C(=O)c1ccc(OC)cc1)c1nc(-c2ccc(OC)cc2)cs1	·	98	1	·	5
Cc1ccc(C(C)C)c(OCC(=O)NC2CCN(C)CC2)c1	·	98	4	·	8
CC(C(=O)O)N1C(=O)/C(=C/C=C/c2ccco2)SC1=S (stereo not drawn)	0.56	98	-4	0.0013	-3
